These results are taken from ChEMBL document CHEMBL1127847, “Cyclic GMP phosphodiesterase inhibitors. 2. Requirement of 6-substitution of quinazoline derivatives for potent and selective inhibitory activity” (J Med Chem, 1994).

In general, pEC50 refers to −log10 of the EC50, conventionally taken in molar units. High values mean a small EC50, low ones a large EC50. Broadly, the IC50 is the concentration at which inhibition is half-maximal. Low values mean inhibition by little substance, high ones a need for much substance. As a reminder, the pIC50 is the IC50 on a negative log10 scale, so that one unit is a factor of ten. Read a low pIC50 as a high IC50.

The species named for one assay is Sus scrofa. As to the kind of experiment: Relaxant effect on PGF2-alpha precontracted porcine coronary arteries. It counts as functional, organism-based. Put shortly:
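Porcine coronary strips held at 1 g resting tension. Endothelium confirmed by 7 × 10^-9 M bradykinin relaxation after 50 mM KCl. Contraction with PGF2α (final 10^-5 M); at plateau, cumulative concentration-relaxation curves built. Relaxation expressed as % of PGF2α contraction. EC50 from the log cumulative plot, mean ± SEM (n given).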

The target of a further assay is Phosphodiesterase 1 (Homo sapiens, UniProt P54750+Q01064+Q14123). As to the kind of experiment: Inhibition of Ca++ calmodulin dependent-PDE 1 from porcine aorta. As to conditions: target entry is the homologue from another species. Format: protein assay, Sus scrofa. Put shortly: (§1)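 Porcine aorta PDE isozyme, two-step radioisotopic assay with 1 µM [3H]substrate: cGMP for type I, cAMP for types II, III and IV. Compounds dissolved in DMSO, diluted in assay buffer over 10^-8 to 10^-4 M, final DMSO under 0.4% (v/v). IC50 taken from the log concentration-inhibition plot (at least three points), mean ± SEM of at least three experiments.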

The target in a further assay is T1, Phosphodiesterase 4A (Sus scrofa, UniProt O77823).
T1 sequence (O77823 whole entry): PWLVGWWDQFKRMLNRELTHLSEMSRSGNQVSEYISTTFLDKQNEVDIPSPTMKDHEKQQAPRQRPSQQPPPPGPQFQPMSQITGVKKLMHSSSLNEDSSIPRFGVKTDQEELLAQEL
Kind of assay: Inhibition of cAMP specific-PDE 4 from porcine aorta. Put shortly: as §1

Assay [1] concerns the target cGMP-dependent 3',5'-cyclic phosphodiesterase (Homo sapiens, UniProt O00408). As to the kind of experiment: Inhibition of cGMP stimulated-PDE 2 from porcine aorta. Also noted: species or system Sus scrofa. The settings on record: target entry is the homologue from another species. Put shortly: as §1
The target in the next assay is T2, Phosphodiesterase 3A (Sus scrofa, UniProt Q9XSW7).
T2 sequence (Q9XSW7 whole entry): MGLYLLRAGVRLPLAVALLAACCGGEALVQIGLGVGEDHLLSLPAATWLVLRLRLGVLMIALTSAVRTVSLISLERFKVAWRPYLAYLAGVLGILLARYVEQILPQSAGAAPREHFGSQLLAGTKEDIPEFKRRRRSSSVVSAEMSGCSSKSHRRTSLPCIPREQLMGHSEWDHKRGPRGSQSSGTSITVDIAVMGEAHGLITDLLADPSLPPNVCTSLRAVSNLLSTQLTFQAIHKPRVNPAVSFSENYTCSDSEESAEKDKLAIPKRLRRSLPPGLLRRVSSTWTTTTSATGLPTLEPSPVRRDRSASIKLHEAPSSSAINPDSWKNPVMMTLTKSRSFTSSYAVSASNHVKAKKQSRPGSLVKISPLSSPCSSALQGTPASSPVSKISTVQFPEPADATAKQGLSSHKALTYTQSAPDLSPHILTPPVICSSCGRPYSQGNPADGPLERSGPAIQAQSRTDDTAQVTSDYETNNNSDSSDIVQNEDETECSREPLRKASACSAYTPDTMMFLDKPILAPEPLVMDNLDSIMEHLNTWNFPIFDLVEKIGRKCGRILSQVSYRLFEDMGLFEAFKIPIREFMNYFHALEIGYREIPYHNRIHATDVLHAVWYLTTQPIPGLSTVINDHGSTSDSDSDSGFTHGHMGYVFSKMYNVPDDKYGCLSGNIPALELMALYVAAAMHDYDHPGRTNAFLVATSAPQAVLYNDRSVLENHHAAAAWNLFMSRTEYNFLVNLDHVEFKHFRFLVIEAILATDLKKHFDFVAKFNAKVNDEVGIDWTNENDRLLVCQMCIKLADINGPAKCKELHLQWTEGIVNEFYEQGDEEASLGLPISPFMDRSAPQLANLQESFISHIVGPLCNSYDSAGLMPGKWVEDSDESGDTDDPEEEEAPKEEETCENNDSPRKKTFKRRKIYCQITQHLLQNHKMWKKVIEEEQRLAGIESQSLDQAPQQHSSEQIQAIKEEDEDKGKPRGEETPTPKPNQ
As to the kind of experiment: Inhibition of cGMP-inhibited PDE 3 from porcine aorta. Put shortly: as §1

Each structure is given as a SMILES string. pEC50, pIC50: −log10 of the molar value.

cGMP-dependent 3',5'-cyclic phosphodiesterase, sequence (O00408 whole entry): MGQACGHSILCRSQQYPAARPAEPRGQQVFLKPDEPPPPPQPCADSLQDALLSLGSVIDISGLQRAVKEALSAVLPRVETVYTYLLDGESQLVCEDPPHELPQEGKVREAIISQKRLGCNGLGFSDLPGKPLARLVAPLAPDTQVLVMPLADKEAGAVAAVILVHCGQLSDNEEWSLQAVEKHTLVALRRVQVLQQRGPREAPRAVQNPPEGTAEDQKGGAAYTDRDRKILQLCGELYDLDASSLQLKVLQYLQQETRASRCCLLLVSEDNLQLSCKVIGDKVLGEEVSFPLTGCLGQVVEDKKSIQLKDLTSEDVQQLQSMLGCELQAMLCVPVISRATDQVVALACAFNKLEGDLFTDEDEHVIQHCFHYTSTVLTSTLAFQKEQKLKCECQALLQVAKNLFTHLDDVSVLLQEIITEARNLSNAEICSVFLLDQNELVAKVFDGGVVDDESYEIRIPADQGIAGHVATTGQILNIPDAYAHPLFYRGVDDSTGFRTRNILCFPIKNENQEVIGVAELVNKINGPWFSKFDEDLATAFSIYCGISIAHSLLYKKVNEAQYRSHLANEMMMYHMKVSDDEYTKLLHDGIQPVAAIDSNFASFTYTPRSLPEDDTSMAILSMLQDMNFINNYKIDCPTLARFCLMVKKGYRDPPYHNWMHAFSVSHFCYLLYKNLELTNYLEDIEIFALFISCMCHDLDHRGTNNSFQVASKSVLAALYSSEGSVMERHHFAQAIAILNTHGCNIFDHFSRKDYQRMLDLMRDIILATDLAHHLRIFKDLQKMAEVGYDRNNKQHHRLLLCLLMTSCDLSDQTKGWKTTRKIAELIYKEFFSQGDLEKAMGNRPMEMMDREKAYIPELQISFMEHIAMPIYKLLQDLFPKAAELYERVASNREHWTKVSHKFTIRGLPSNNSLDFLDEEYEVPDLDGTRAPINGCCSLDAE

Regarding `COc1cc2c(NCc3ccc4c(c3)OCO4)ncnc2c(OC)c1OC`, the pEC50 in the assay filed under Sus scrofa was 5.67.

In turn, `CSc1ccc2ncnc(NCc3ccc4c(c3)OCO4)c2c1` came in with an IC50 on Phosphodiesterase 1 of over 100 µM. For the same molecule, the pIC50 (on Phosphodiesterase 4A; in assay [1]; against Phosphodiesterase 3A) was under 4.00 each time. Moreover, the pEC50 in the assay listed under Sus scrofa is 6.92.

`Clc1ccc2ncnc(NCc3ccc4c(c3)OCO4)c2c1` returned an IC50 against Phosphodiesterase 1 of over 100 µM. For the same molecule, the pIC50 (on Phosphodiesterase 4A; in assay [1]; against Phosphodiesterase 3A) was under 4.00 each time. Further, the pEC50 in the assay filed under Sus scrofa is 6.72.

As for `Cc1ccc2ncnc(NCc3ccc4c(c3)OCO4)c2c1`, the IC50 at Phosphodiesterase 1 was over 100 µM. Besides, the pIC50 (against Phosphodiesterase 4A; in assay [1]; against Phosphodiesterase 3A) was under 4.00 each time. Also, the pEC50 in the assay listed under Sus scrofa is 5.81.

Consider `COc1ccc2ncnc(NCc3ccc4c(c3)OCO4)c2c1`, for which, at Phosphodiesterase 1, the IC50 is over 100 µM. Besides, the pIC50 (on Phosphodiesterase 4A; in assay [1]) was under 4.00 in each case. In the assay filed under Sus scrofa, this molecule had a pEC50 of 5.92.

The molecule `N#Cc1ccc2ncnc(NCc3ccc4c(c3)OCO4)c2c1` returned a 50% inhibitory concentration (IC50) at Phosphodiesterase 1 of over 100 µM. The pIC50 (against Phosphodiesterase 4A; in assay [1]; against Phosphodiesterase 3A) was under 4.00 each time. Moreover, in the assay listed under Sus scrofa, the pEC50 is 6.52.
